Active and inactive are the calls of the source. The calls are words filed in the database; no cut-off is given here.
Legend:
[1] = biological target: T1, Amyloid-beta precursor protein (Homo sapiens, UniProt P05067); test: Inhibition of amyloid beta (1 to 42) aggregation in mouse BV-2 cells exposed to amyloid-beta (1 to 42) (unknown origin) at 10 uM measured after 24 to 48 hrs by thioflavin T staining based fluorescence assay; assay type: cell-based; conditions: time 24-48 hrs
BV-2 [2] = test: Neuroprotective activity in amyloid beta (1 to 42)-induced inflammation in mouse BV-2 cells assessed as IL-1beta mRNA expression at 10 uM measured after 24 hrs by SYBR green staining based qRT-PCR analysis (reference value: 1.53 +/- 0.13%); assay type: functional
BV-2 [3] = test: Neuroprotective activity in amyloid beta (1 to 42)-induced inflammation in mouse BV-2 cells assessed as TNFalpha mRNA expression at 10 uM measured after 24 hrs by SYBR green staining based qRT-PCR analysis (reference value: 1.73 +/- 0.22%); assay type: functional
[4] = Induction of ROS generation in mouse BV-2 cells at 10 uM measured after 24 hrs by DCFH-DA staining based fluorescence assay; assay type: toxicity, cell-based; conditions: bv-2, 24 h
In short: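 BV-2 cells seeded overnight at 1 × 10^4/well, compound alone (no Aβ). Cells loaded with 20 μM (final) DCFH-DA for 30 min at 37 °C, washed, then given conditioned medium for 24 h. Fluorescence read at ex […] nm. Expressed as % of control; n = 3 in triplicate, one-way ANOVA with LSD.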

BV-2 [5] = test: Neuroprotective activity in amyloid beta (1 to 42)-induced inflammation in mouse BV-2 cells assessed as change in IL-6 mRNA expression at 10 uM measured after 24 hrs by SYBR green staining based qRT-PCR analysis; assay type: functional, cell-based
[6] = biological target: T1, Amyloid-beta precursor protein; test: Inhibition of amyloid beta (1 to 42) (unknown origin) aggregation at 100 uM incubated for 48 hrs by ThioflavinT staining based fluorescence assay relative to control
In short: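 Compound in DMSO (1 μl of a 1 mM solution) mixed with 9 μl of 25 μM Aβ1–42 in Tris pH 7.4. Incubated 48 h at 37 °C without agitation, then 200 μl of 5 μM ThT added. Fluorescence read at ex 446/em 500 nm; % inhibition vs DMSO control, solvent blank subtracted.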

[7] = Octanol/water partition coefficient, log P of the compound incubated for 2 hrs under shaking condition by HPLC analysis; assay type: physicochemical
In short: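 Shake-flask log P: 10 mM stock (DMSO, or octanol for highly lipophilic compounds) partitioned between mutually saturated octanol and water at three phase ratios. Shaken 2 h at 25 ± 1 °C, phases separated, each phase quantified by C18 HPLC-UV. Mobile phase 0.1% formic acid:methanol 40:60; log P averaged over the three ratios.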

BV-2 [8] = test: Cytotoxicity against mouse BV-2 cells assessed as reduction in cell viability at 10 uM measured after 24 hrs by MTT assay; assay type: toxicity, cell-based; conditions: bv-2, 24 h
In short: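 BV-2 microglia grown in DMEM with 10% FBS, HEPES and Glutamax at 37 °C, 5% CO2, seeded overnight at 1 × 10^4 cells/well. Compound alone at 0–200 μM (range extended lower where needed) for 24 h. MTT 2 h at 37 °C, formazan dissolved in DMSO, A570 read. Used to pick non-toxic concentrations.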

BV-2 [9] = test: Neuroprotective activity in amyloid beta (1 to 42)-induced cytotoxicity in mouse BV-2 cells assessed as cell viability at 10 uM measured after 24 hrs by MTT assay (reference value: 54.96 +/- 1.12%); assay type: functional; conditions: read-out: Activity
BV-2 [10] = test: Neuroprotective activity in amyloid beta (1 to 42)-induced oxidative stress in mouse BV-2 cells assessed as intracellular ROS level at 10 uM measured after 24 hrs by DCFH-DA staining based fluorescence assay (reference value: 150.91 +/- 0.49%); assay type: functional
SH-SY5Y = test: Neuroprotective activity against human SH-SY5Y cells co-cultured with 10 uM compound pretreated BV-2 cells exposed to amyloid beta (1 to 42) assessed as cell viability measured after 24 hrs by MTT assay (reference value: 80.62 +/- 0.86%); assay type: functional; conditions: read-out: Activity
[11] = biological target: T1, Amyloid-beta precursor protein; test: Inhibition of amyloid beta (1 to 42) (unknown origin) aggregation incubated for 48 hrs by ThioflavinT staining based fluorescence assay

T1 sequence (P05067 whole entry): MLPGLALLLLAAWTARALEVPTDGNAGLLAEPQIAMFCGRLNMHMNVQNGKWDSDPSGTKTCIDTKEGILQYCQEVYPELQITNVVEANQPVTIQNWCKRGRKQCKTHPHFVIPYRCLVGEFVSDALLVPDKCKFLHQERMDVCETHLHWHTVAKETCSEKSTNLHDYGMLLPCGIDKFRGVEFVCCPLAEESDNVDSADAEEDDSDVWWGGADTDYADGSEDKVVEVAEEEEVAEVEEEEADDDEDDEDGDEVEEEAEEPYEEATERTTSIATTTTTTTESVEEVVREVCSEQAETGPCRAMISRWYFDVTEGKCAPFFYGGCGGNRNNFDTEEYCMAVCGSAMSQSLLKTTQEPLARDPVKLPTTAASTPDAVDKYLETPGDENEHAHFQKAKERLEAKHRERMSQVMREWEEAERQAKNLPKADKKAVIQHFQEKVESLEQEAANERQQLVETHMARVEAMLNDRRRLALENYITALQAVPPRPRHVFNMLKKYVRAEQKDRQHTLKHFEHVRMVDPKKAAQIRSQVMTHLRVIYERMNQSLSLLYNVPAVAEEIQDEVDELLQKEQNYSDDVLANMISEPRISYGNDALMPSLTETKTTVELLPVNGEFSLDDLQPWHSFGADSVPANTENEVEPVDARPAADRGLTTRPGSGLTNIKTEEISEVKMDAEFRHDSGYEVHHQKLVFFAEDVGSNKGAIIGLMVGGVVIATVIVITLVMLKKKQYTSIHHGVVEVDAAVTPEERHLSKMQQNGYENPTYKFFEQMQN

- inhibition [1]: Active
- inhibition [6]: > 50%
- logP at 2 h [7]: 4.92
- IC50 [11]: 14.1 µM
Compound: COc1cc(/C=C/C(=O)OCc2cn(-c3ccc(Oc4ccccc4)cc3)nn2)ccc1O
- Activity (BV-2 [2]): 8.29%
- Activity (BV-2 [3]): 1.19%
- Activity [4]: Non-Toxic
- Activity (BV-2 [5]): inactive
- Activity (BV-2 [8]): Non-Toxic
- viability at 10 µM (BV-2 [9]): 62.9%
- Activity (BV-2 [10]): 105.68%
- viability at 10 µM (SH-SY5Y): 87.2%

Reference: ChEMBL document CHEMBL5584325, “Discovery of novel coumarin triazolyl and phenoxyphenyl triazolyl derivatives targeting amyloid beta aggregation-mediated oxidative stress and neuroinflammation for enhanced neuroprotection” (RSC Med Chem, 2024)
